Measured values of several laboratories.

Cc1ccc(C=NNC(=S)N[N+](=O)[O-])cc1
IC50 (Leishmania tropica; parasite growth; J774.A1; 72 h, intracellular, amastigote): 331 µM

Cc1c(O)cccc1C(=O)N[C@@H](CSc1ccccc1)[C@H](O)CN1C[C@H]2CCCC[C@H]2C[C@H]1C(=O)NC(C)(C)C
IC50 (Severe acute respiratory syndrome coronavirus 2; viral replication, inhibitor; Caco-2; replicon): 1.91 µM

COc1ncc(-c2cn([C@@H]3O[C@](F)(CO[P@@](=O)(N[C@@H](C)C(=O)OC(C)C)Oc4ccccc4)[C@@H](O)[C@H]3O)cn2)cn1
IC50 (Severe acute respiratory syndrome coronavirus 2; viral replication, inhibitor; A549-ACE2; 24 h): > 100 µM

COc1cnc(OC)n2nc(NS(=O)(=O)c3c(OCC(F)F)cccc3C(F)(F)F)nc12
inhibition (L02; cell growth or viability, CCK-8; 0.78 µM, 72 h): 0%

CC1=NN(c2ccc(C)c(C)c2)C(=O)/C1=N\Nc1cccc(-c2cccc(C(=O)O)c2)c1O
IC50 (Severe acute respiratory syndrome coronavirus 2; viral replication, inhibitor; Calu-3; replicon): 4.55 µM

COc1ncc(-c2cn([C@@H]3O[C@](F)(CO)[C@@H](O)[C@H]3O)cn2)c(N)n1
IC50 (Severe acute respiratory syndrome coronavirus 2; viral replication, inhibitor; A549-ACE2; 24 h): > 100 µM

Cc1ccc(NC(=O)C2(c3ccc4c(c3)OC(F)(F)O4)CC2)nc1-c1cccc(C(=O)O)c1
IC50 (Severe acute respiratory syndrome coronavirus 2; viral replication, inhibitor; Calu-3; replicon): 0.458 µM

O=[N+]([O-])NC(=S)NN=Cc1ccc(Br)cc1
IC50 (Leishmania tropica; parasite growth; J774.A1; 72 h, intracellular, amastigote): 1140 µM

CC(=O)O[C@H]1C(=O)[C@@]2(C)[C@H]([C@H](OC(=O)c3ccccc3)[C@]3(O)C[C@H](OC(=O)[C@H](O)[C@@H](NC(=O)c4ccccc4)c4ccccc4)C(C)=C1C3(C)C)[C@]1(OC(C)=O)CO[C@@H]1C[C@@H]2O
inhibition (L02; cell growth or viability, CCK-8; 12.5 µM, 72 h): > 90%

N.N.[Cl][Pt][Cl]
inhibition (NALM-6; cell growth or viability, ATP luminescence; 10 µM, 72 h): 97%

Nc1ncncc1-c1cn([C@@H]2O[C@](F)(CO)[C@@H](O)[C@H]2O)cn1
IC50 (Severe acute respiratory syndrome coronavirus 2; viral replication, inhibitor; A549-ACE2; 24 h): > 100 µM

COc1ccc(C=NNC(=S)N[N+](=O)[O-])cc1OC
IC50 (Leishmania tropica; parasite growth; J774.A1; 72 h, intracellular, amastigote): 775 µM

Nc1ncc(-c2cn([C@@H]3O[C@](F)(CO)[C@@H](O)[C@H]3O)cn2)cn1
IC50 (Severe acute respiratory syndrome coronavirus 2; viral replication, inhibitor; A549-ACE2; 24 h): > 100 µM

O=c1[nH]c2ccccc2n1C1CCN(CCCC(c2ccc(F)cc2)c2ccc(F)cc2)CC1
IC50 (Severe acute respiratory syndrome coronavirus 2; viral replication, inhibitor; Caco-2; replicon): 2.14 µM
